For 13 compounds, Ki and Ratio results are on record in ChEMBL document CHEMBL1132231, “New generation dopaminergic agents. 6. Structure-activity relationship studies of a series of 4-(aminoethoxy)indole and 4-(aminoethoxy)indolone derivatives based on the newly discovered 3-hydroxyphenoxyethylamine D2 template” (J Med Chem, 1999).

Experiment [1] has as its target T1, Adrenergic receptor alpha-1 (Rattus norvegicus, UniProt P15823+P23944+P43140).
T1 sequence (P15823 whole entry): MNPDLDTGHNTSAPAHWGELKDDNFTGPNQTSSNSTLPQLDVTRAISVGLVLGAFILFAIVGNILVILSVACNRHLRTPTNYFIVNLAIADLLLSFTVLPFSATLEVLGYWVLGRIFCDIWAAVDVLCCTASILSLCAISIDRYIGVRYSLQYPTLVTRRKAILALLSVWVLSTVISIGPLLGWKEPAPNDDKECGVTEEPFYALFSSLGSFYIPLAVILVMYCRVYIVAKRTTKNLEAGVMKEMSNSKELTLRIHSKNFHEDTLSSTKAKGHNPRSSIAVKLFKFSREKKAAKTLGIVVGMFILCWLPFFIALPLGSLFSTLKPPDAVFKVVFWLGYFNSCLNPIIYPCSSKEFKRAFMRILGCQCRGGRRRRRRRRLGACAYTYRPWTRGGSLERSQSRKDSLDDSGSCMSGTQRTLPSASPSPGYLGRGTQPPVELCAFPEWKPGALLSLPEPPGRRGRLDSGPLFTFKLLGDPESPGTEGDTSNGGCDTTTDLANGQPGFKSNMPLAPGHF
T1 sequence (P23944 whole entry): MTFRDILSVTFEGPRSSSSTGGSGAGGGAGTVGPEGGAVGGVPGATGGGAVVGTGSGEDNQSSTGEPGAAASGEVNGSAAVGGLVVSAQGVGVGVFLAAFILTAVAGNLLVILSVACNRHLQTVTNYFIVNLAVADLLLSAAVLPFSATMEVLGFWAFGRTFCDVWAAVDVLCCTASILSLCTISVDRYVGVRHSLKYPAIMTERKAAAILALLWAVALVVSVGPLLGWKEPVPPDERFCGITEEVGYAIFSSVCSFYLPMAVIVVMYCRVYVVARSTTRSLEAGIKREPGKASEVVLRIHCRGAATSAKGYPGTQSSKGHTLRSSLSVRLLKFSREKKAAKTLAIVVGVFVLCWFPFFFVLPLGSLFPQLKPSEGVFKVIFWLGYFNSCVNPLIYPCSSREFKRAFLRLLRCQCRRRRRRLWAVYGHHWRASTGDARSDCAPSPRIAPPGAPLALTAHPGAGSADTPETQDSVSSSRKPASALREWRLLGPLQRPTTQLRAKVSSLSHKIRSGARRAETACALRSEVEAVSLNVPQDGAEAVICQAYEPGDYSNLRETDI
T1 sequence (P43140 whole entry): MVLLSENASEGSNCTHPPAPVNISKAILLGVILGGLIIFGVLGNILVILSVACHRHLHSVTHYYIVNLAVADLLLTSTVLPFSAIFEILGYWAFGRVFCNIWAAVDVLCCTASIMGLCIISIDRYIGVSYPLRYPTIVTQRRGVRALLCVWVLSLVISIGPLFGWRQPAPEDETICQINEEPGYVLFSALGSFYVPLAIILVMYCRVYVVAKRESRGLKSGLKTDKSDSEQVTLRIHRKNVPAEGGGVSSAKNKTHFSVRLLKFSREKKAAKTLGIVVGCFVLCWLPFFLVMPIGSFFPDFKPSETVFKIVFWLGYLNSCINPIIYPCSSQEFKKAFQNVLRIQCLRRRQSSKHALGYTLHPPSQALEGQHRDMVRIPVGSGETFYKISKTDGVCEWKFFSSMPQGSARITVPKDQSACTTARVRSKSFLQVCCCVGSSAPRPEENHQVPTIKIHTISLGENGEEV
Nature of the experiment: In vitro binding affinity towards alpha-1 adrenergic receptor by the displacement of [3H]prazosin radioligand in rat cortical homogenates. In short, it runs like this: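 Rat cortical homogenates labelled with [3H]prazosin (0.2 nM), incubated 30 min at 25 °C. Stopped with cold 50 mM Tris pH 7.4, then rapid filtration. Triplicate, at least eight concentrations. Nonlinear regression gave IC50, converted to apparent Ki by Cheng-Prusoff. Means of at least two experiments ± SEM; values without SEM are single determinations.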
Background: In a radioligand displacement assay an active substance lowers the binding of a labelled ligand.

For experiment [2], the target named is T2, D(2) dopamine receptor (Rattus norvegicus, UniProt P61169). Nature of the experiment: In vitro high binding affinity towards Dopamine receptor D2 by the displacement of [3H]quinpirole radioligand in rat striatal membranes. It is filed as cell membranes, Membrane.
Experiment [3] deals with D(2) dopamine receptor (Rattus norvegicus) (UniProt P61169). The experiment in a line: Ratio of Dopamine D2 receptor (low)and Dopamine D2 receptor (high). The method, boiled down: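 Ratio Ki(low)/Ki(high). Ki(low) comes from displacement of 1 nM [3H]spiperone in striatal membranes with 1 mM GppNHp and NaCl, 37 °C for 5 min. […] Both Ki values derived by Cheng-Prusoff from nine concentrations in triplicate; the ratio serves as an estimate of intrinsic activity.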

The target in experiment [4] is T2, D(2) dopamine receptor. The experiment in a line: In vitro low binding affinity towards Dopamine receptor D2 by the displacement of [3H]spiperone radioligand in rat striatal membranes. It counts as cell membranes, Membrane.
Experiment [5] deals with T3, 5-hydroxytryptamine receptor 1A (Rattus norvegicus, UniProt P19327).
T3 sequence (P19327 whole entry): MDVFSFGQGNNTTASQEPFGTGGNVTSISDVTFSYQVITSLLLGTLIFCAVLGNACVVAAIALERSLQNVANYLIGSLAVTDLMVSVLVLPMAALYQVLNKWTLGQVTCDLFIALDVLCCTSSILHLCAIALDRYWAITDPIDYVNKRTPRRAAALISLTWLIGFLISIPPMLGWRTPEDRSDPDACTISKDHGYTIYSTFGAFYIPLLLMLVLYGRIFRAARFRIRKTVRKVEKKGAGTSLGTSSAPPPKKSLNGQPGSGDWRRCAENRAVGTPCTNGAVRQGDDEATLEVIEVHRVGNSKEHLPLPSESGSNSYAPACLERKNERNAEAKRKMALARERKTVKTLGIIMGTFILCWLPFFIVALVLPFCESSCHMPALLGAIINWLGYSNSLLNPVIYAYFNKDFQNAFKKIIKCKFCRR
The experiment in a line: The compound was tested for binding affinity on [3H]8-OH-DPAT as specific ligand on 5-hydroxytryptamine 1A receptor in rat hippocampus. It is filed as tissue-based. In short, it runs like this: (§1)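 Rat hippocampal homogenates labelled with [3H]-8-OH-DPAT (1.8 nM), incubated 10 min at 37 °C. Stopped with cold 50 mM Tris pH 7.7. Test compounds run in triplicate at at least eight concentrations. IC50 found by nonlinear regression and converted to apparent Ki by Cheng-Prusoff. Ki values are means of at least two experiments ± SEM; values without SEM are single determinations.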

The target in experiment [6] is T1, Adrenergic receptor alpha-1. The experiment in a line: In vitro binding affinity towards Alpha-1 adrenergic receptor by the displacement of [3H]prazosin radioligand in rat cortical homogenates.
Experiment [7] concerns the target T3, 5-hydroxytryptamine receptor 1A. Nature of the experiment: In vitro binding affinity towards 5-hydroxytryptamine 1A receptor by the displacement of [3H]8-OH-DPAT radioligand in rat hippocampal homogenates. It is filed as tissue-based, Hippocampus.
For experiment [8] the target is unchanged. The experiment in a line: In vitro binding affinity towards 5-hydroxytryptamine 1A r receptor by the displacement of [3H]8-OH-DPAT radioligand in rat hippocampal homogenates. It counts as tissue-based, Hippocampus. The method, boiled down:
as §1

D(2) dopamine receptor (Rattus norvegicus), sequence (P61169 whole entry): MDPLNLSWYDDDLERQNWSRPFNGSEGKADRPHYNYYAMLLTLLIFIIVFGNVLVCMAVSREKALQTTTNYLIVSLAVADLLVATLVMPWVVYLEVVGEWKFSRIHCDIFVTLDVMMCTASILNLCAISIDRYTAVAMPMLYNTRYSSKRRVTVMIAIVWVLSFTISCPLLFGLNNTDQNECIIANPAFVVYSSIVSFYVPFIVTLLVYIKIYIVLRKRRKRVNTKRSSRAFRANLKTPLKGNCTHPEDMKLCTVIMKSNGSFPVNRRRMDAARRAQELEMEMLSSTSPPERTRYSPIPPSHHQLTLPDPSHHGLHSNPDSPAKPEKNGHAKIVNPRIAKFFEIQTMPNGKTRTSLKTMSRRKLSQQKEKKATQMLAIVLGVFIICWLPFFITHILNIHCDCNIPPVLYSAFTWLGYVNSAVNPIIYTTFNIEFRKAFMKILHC
T2 sequence (P61169 whole entry): as above

As to `O=C(c1c[nH]c2cccc(OCCNCc3ccccc3)c12)C(F)(F)F`, the inhibition constant Ki came to 0.06 µM in experiment [1], 0.003 µM on D(2) dopamine receptor [2], 0.0166 µM on D(2) dopamine receptor [4] and 0.03 µM in experiment [5]. Also, in experiment [3], the Ratio turned out to be 6.

As to `O=C1Cc2c(OCCNCc3ccc(-c4ccccc4)cc3)ccc(F)c2N1`, the Ki at D(2) dopamine receptor [2] was 0.0048 µM; in experiment [6], 0.22 µM; in experiment [7], 0.34 µM; at D(2) dopamine receptor [4], 0.0274 µM.

On to `O=C1Cc2c(OCCN3CCc4ccccc4C3)ccc(F)c2N1`, for which the inhibition constant Ki is 0.00086 µM on D(2) dopamine receptor [2], 0.128 µM in experiment [6], 0.025 µM in experiment [7] and 0.00502 µM on D(2) dopamine receptor [4].

Consider `O=C1Cc2c(OCCNCc3ccsc3)ccc(Cl)c2N1`, for which the Ki at D(2) dopamine receptor [2] is 0.00024 µM; in experiment [6], 0.014 µM; in experiment [7], 0.083 µM; at D(2) dopamine receptor [4], 0.00332 µM.

Turning to `O=C1Cc2c(cccc2OCCNCc2ccccc2)N1`, the Ki turned out to be 0.00021 µM at D(2) dopamine receptor [2], 1.448 µM in experiment [6], 0.306 µM in experiment [7] and 0.0114 µM at D(2) dopamine receptor [4].

Turning to `O=C1Cc2c(OCCNCc3ccsc3)ccc(F)c2N1`, the Ki at D(2) dopamine receptor [2] is 0.00084 µM; in experiment [6], 0.039 µM; in experiment [7], 0.024 µM; at D(2) dopamine receptor [4] it was 0.0178 µM.

For `NCCOc1cccc2c1CC(=O)N2`, the Ki at D(2) dopamine receptor [2] is 0.00693 µM; in experiment [6], 11.081 µM; in experiment [7], 0.664 µM; at D(2) dopamine receptor [4], 0.268 µM.

Take `c1ccc(CNCCOc2cccc3[nH]ccc23)cc1`: the Ki was determined as 0.675 µM in experiment [1], 0.0097 µM at D(2) dopamine receptor [2], 0.0393 µM at D(2) dopamine receptor [4] and 0.018 µM in experiment [5]. The Ratio in experiment [3] is 4.

Regarding `O=C1Cc2c(OCCNCc3ccccc3)ccc(F)c2N1`, the Ki amounted to 0.00063 µM on D(2) dopamine receptor [2], 0.052 µM in experiment [6], 0.535 µM in experiment [7] and 0.0053 µM at D(2) dopamine receptor [4].

On to `O=C1Cc2c(OCCNCc3cccs3)ccc(F)c2N1`, for which the Ki at D(2) dopamine receptor [2] was 0.00066 µM; in experiment [6], 0.032 µM; in experiment [7], 0.039 µM; at D(2) dopamine receptor [4] it was 0.0218 µM.

`O=C1Cc2c(OCCNCc3ccc(Cl)cc3)ccc(Cl)c2N1`: the Ki was 0.0014 µM on D(2) dopamine receptor [2], 0.134 µM in experiment [6], 1.89 µM in experiment [7] and 0.0041 µM on D(2) dopamine receptor [4].

For `Clc1c[nH]c2cccc(OCCNCCCCc3ccccc3)c12`, the Ki in experiment [1] was found to be 0.0085 µM; on D(2) dopamine receptor [2] it was 0.0048 µM; in experiment [8] it was 0.0005 µM; on D(2) dopamine receptor [4], 0.0157 µM. Besides, the Ratio in experiment [3] is 3.

As to `CN(CCOc1cccc2c1CC(=O)N2)Cc1ccccc1`, the Ki worked out at 0.00076 µM on D(2) dopamine receptor [2], 4.829 µM in experiment [6], 6.26 µM in experiment [7] and 0.0496 µM on D(2) dopamine receptor [4].

For orientation: Ki means a measure of affinity in units of concentration, obtained from inhibition or displacement. A high value points to a looser hold on the target.
